Rows were chosen to be rich in hits. Some 0.99% of all compounds tested hit in one or more screens of this group.
MT1-MMP act inh: blockers of MT1-MMP proenzyme processing, primary screen, HT1080 RFP-PRO-GFP cells, GFP/RFP fluorescence; GFP/RFP ratio fluorescence, overnight; percent of plate control window, DMSO zero; GFP/RFP ratio change, % at 20 µM; 0.061% of 360,000 active;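 active means GFP/RFP ratio change of at least 30% with cell ATP level not reduced by more than half and red fluorescence within 50% of control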
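Test system: HT1080 cells expressing an RFP-PRO-GFP fluorescent reporter construct / Compound dosing: single-point 20 µM compound, 1% DMSO / Schedule: cells overnight before dosing, compound overnight, 37 °C, 5% CO2 / Evaluation: GFP/RFP fluorescence ratio / Control set: DMSO and RFP-L50D-GFP cell wells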
NOD2 RIPK2 PPI: NOD2-RIPK2 binding disruptors in cells, primary screen, fluorescence, CHO cells, BLA complementation. 0.38% of 360,000 active. CCF4 ratio. AID 624267, 2012. inhibition, % at 4.98 µM. Receptor-interacting serine/threonine-protein kinase 2 (Homo sapiens), O43353; in the data active means inhibition above about 21%
Target sequence (O43353 whole entry, looked up): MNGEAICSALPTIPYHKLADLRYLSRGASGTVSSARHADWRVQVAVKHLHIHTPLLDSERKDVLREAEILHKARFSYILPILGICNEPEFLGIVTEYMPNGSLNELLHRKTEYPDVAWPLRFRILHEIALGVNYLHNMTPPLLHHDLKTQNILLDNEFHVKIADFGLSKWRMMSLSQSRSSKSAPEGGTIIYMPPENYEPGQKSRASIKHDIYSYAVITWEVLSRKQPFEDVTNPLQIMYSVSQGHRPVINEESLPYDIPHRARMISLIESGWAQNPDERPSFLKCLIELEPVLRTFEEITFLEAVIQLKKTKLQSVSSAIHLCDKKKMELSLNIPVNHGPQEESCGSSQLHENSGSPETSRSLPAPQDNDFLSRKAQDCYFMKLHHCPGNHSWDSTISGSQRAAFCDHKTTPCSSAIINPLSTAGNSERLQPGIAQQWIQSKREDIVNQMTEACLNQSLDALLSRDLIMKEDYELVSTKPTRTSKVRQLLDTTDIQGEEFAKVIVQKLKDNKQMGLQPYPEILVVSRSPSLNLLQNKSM
TLR4 MyD88 comp: inhibitors of TLR4-MyD88 association in cells, primary screen, cell-based, HeLa CL3-4, BLA complementation, FRET ratio | AID 861, 2007 | inhibition, % at 8.4 µM | Toll-like receptor 4 (Homo sapiens) + Myeloid differentiation primary response protein … | 0.18% of 200,000 active | HeLa CL3-4 TLR4/MyD88 BLA complementation; in the data active means inhibition above about 25%
SKN-1 block: suppressors of acrylamide-induced Pgst-4::GFP reporter in worms, primary screen, SKN-1 inhibitor project, whole organism, uHTS, GFP/RFP fluorescence ratio, strain VP596. inhibition, % at 21.8 µM. AID 624304, 2012. 0.49% of 360,000 active. C. elegans VP596 Pgst-4::GFP/RFP ratio, 24 h;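 active means interference check ratio from 0.5 to 1.5 plus GFP to RFP signal ratio inhibition reaching or exceeding a fixed threshold, cut at about 30% in these data, passing the limit was not always enough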
TLR9-MyD88 block: inhibitors of TLR9-MyD88 association in cells, primary screen, cell-based, CHO, BLA complementation, fluorescence | CCF4 FRET ratio | 0.21% of 340,000 active | AID 504734, 2011 | inhibition, % at 4.98 µM;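 active means inhibition above the mean over all tested compounds plus 3 SD, cut at about 21% in these data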
TLR4-MyD88 conf: TLR4-MyD88 association inhibitors, retest, confirmation, cell-based, HeLa CL3-4, BLA complementation, FRET ratio | shares compounds with TLR4 MyD88 comp | CCF4 FRET ratio | inhibition, % at 8.4 µM | 50% of 350 active | AID 941, 2007;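 active means mean inhibition across three repeat runs above about 25% carried over from the earlier screen, limit read from the data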
BLA inh HeLa: beta-lactamase inhibition flagged in TLR4-MyD88 counter-screen; shares compounds with TLR4 MyD88 comp; HeLa BLA reporter, CCF4 FRET ratio; inhibition, % at 8.4 µM; 63% of 350 active;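 active means mean inhibition over three repeats above about 26% taken from the earlier screen, limit read from the data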;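 further: HeLa cells stably expressing beta-lactamase reporter as counterscreen for TLR4-MyD88 inhibitors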
TLR9-MyD88 cf: TLR9-MyD88 association inhibitors, retest, confirmation, cell-based, CHO, BLA complementation, fluorescence, triplicate; AID 540250, 2011; shares compounds with TLR9-MyD88 block; CCF4 FRET ratio; 51% of 680 active; inhibition, % at 4.98 µM;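 active means mean inhibition across three repeats above about 21% taken from the earlier screen, limit read from the data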;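 further: blue over green emission ratio reports constitutive TLR9 MyD88 association via BLA complementation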
BLA counter-1: beta-lactamase reporter inhibitors in CHO cells, artefact control for TLR9-MyD88 binding inhibitor project, cell-based, fluorescence; shares compounds with TLR9-MyD88 block; CHO-BLA cells, CCF4 FRET ratio, BLA reporter; inhibition, % at 4.98 µM; 7% of 680 active; AID 540251, 2011;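 active means mean inhibition above a 50% cutoff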;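 further: counterscreen of TLR9-MyD88 hits on CMV-driven BLA in CHO-K1 cells; higher means less blue over green ratio so more BLA blockade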
TLR9 CHO cytotox: CHO cell viability loss – luminescence, single concentration, cytotoxicity control for TLR9-MyD88 binding inhibitor project. 39% of 680 active. TLR9-MyD88 CHO cells cytotoxicity. shares compounds with TLR9-MyD88 block. inhibition, % at 4.98 µM; in the data active means inhibition above about 11%
NOD2-RIPK2 conf: NOD2-RIPK2 binding disruptors, retest, confirmation, fluorescence, CHO cells, BLA complementation, triplicate. CCF4 FRET. inhibition, % at 4.98 µM. 70% of 1,200 active. shares compounds with NOD2 RIPK2 PPI;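 active means mean inhibition across replicates above a set limit taken from the earlier primary screen, cut at about 21% in these data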
BLA counter-2: counter-screen for NOD2-RIPK2 interaction inhibitors: BLA reporter; shares compounds with NOD2 RIPK2 PPI; CHO BLA reporter, CCF4 FRET ratio, counterscreen; inhibition, % at 4.98 µM; 57% of 1,200 active;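 active means mean inhibition above the low-control mean inhibition plus three low-control SD, cut at about 11% in these data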
A number is an active result.

COc1ccccc1-n1c(-c2ccc(C)cc2)nc2ccccc2c1=O was read as MT1-MMP act inh inactive, NOD2 RIPK2 PPI inactive, SKN-1 block inactive and TLR9-MyD88 block inactive.
Screening Cc1cc2c(C(F)(F)F)cc(=O)oc2c2c1NCCC2 returned MT1-MMP act inh inactive, NOD2 RIPK2 PPI inactive, TLR4 MyD88 comp 31, SKN-1 block inactive, TLR9-MyD88 block inactive, TLR4-MyD88 conf 54 and BLA inh HeLa 55.
Screening CCN(CC)C(=O)c1ccc2c(c1)C1C=CCC1C(C(=O)O)N2 (centres undefined) returned MT1-MMP act inh inactive, NOD2 RIPK2 PPI inactive, SKN-1 block inactive and TLR9-MyD88 block inactive.
For COc1nc2ccccc2nc1N1CC1 the results were MT1-MMP act inh inactive, NOD2 RIPK2 PPI inactive and SKN-1 block inactive.
CN1CCCCC1Cc1ccccc1 (centres undefined) was read as MT1-MMP act inh inactive, NOD2 RIPK2 PPI inactive and SKN-1 block inactive.
`CC1(C)OC(c2ccccc2)=C/C(=C/C=C2C(=O)NC(=S)NC2=O)O1` gave TLR4 MyD88 comp 67, TLR4-MyD88 conf 63 and BLA inh HeLa 90.
`COc1ccccc1CNCCc1cccc(Cl)c1` gave MT1-MMP act inh inactive, NOD2 RIPK2 PPI inactive, SKN-1 block inactive and TLR9-MyD88 block inactive.
Nc1ccc2ccc3cccc[n+]3c2c1 was read as MT1-MMP act inh inactive, NOD2 RIPK2 PPI 23, SKN-1 block inactive, TLR9-MyD88 block 26, TLR9-MyD88 cf inactive, BLA counter-1 inactive, TLR9 CHO cytotox inactive, NOD2-RIPK2 conf 31 and BLA counter-2 36.
Screening O=c1cc(C(F)(F)F)c2cc3c4c(c2o1)CCCN4CCC3 returned MT1-MMP act inh inactive, NOD2 RIPK2 PPI 68, TLR4 MyD88 comp 54, SKN-1 block inactive, TLR9-MyD88 block 46, TLR4-MyD88 conf 49, BLA inh HeLa 81, TLR9-MyD88 cf 51, BLA counter-1 55, TLR9 CHO cytotox inactive, NOD2-RIPK2 conf 63 and BLA counter-2 76.
Screening CN(C(=O)Cc1ccc(Cl)c(Cl)c1)C(CN1CCCC1)c1cccc(OCC(=O)O)c1 (centres undefined) returned MT1-MMP act inh inactive, NOD2 RIPK2 PPI inactive, SKN-1 block inactive, TLR9-MyD88 block 23, TLR9-MyD88 cf inactive, BLA counter-1 inactive and TLR9 CHO cytotox inactive.
